Experimental data published in ChEMBL document CHEMBL2029282, “Synthesis and characterization of 2'-C-Me branched C-nucleosides as HCV polymerase inhibitors” (Bioorg Med Chem Lett, 2012).

What was measured:
[1] = Cytotoxicity against human HuH7 cells after 24 hrs by MTS assay; format: cell-based, Huh-7
Hepatitis C virus [2] = experiment: Antiviral activity against HCV genotype 1b infected in human HuH7 cells assessed as cytoprotection after 24 hrs; format: functional, organism-based, Hepacivirus hominis; conditions: Huh-7, 24 h
Hepatitis C virus [3] = experiment: Inhibition of HCV genotype 1b NS5B after 90 mins; set-up: species or system Hepatitis C virus subtype 1b; conditions: 1.5 h
Huh-7 = experiment: Prodrug activation in human HuH7 cells assessed as compound triphosphate form at 10 uM after 24 hrs; conditions: huh-7, 24 h
[4] = Plasma clearance in beagle dog at 0.5 mg/kg, iv after 24 hrs by LC-MS/MS analysis; format: ADME, organism-based, Canis lupus familiaris; set-up: dose 0.5 mg/kg, route intravenous
Method in brief: (§1)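 Groups of 3 non-naive male beagle dogs received one dose as a solution in 5/5/5/85 ethanol/[…]/polyethylene glycol/50 mM aqueous citrate buffer (pH 3.3). Dosing was either 0.5 mg/kg by IV infusion or 1 mg/kg orally. EDTA-K3 plasma was sampled over 24 h, precipitated with acetonitrile (60% final), dried, reconstituted in 20% acetonitrile, and analysed by LC/MS/MS in positive-ion MRM mode.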

[5] = Oral bioavailability in beagle dog at 1 mg/kg; format: ADME, organism-based, Canis lupus familiaris; conditions: in vivo; method in brief: as §1
[6] = Oral bioavailability in Sprague-Dawley rat; format: ADME, organism-based; conditions: in vivo
Hepatocyte = experiment: Prodrug activation in primary human hepatocytes assessed as compound triphosphate form at 10 uM after 1 hr; format: cell-based
Method in brief: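 Primary human hepatocytes from two donors were grown confluent (0.88×10^6 cells/well) in Williams E medium with supplement. Cells were exposed to compound (10 µM) for 1 h, then drug-free medium for 23 h, and sampled during and after exposure. Cells were extracted in 70% methanol, dried, and resuspended in 1 mM ammonium phosphate pH 8.5. Triphosphate was quantified by LC/MS/MS. Two independent experiments were run in duplicate.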

Syrian golden hamster [7] = experiment: Prodrug activation in Golden Syrian hamster liver assessed as compound triphosphate form at 10 mg/kg, po […]; format: organism-based, Mesocricetus auratus; set-up: dose 10 mg/kg, route oral; conditions: in vivo
Method in brief: (§2)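 Groups of 12 Golden Syrian hamsters or Sprague–Dawley rats were dosed orally with nucleoside in water. Doses were 20 or 10 mg/kg in hamsters and 2 or 5 mg/kg in rats. Livers were harvested under isoflurane at 1, 4, 8 and 12 h and snap-frozen. Homogenate supernatant was dried, reconstituted in 1 mM ammonium phosphate pH 7.0, and triphosphate measured by LC/MS/MS, with endogenous ATP checked for stability. Values are mean±SD from 3 livers per time point.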

[8] = Elimination half life in beagle dog plasma at 0.5 mg/kg, iv after 24 hrs by LC-MS/MS analysis; format: ADME, organism-based, Canis lupus familiaris; set-up: dose 0.5 mg/kg, route intravenous; method in brief: as §1
Rattus norvegicus [9] = experiment: Prodrug activation in Sprague-Dawley rat liver assessed as compound triphosphate form at 5 mg/kg, po after […]; format: organism-based; set-up: dose 5 mg/kg, route oral; conditions: in vivo; method in brief: as §2
[10] = Volume of distribution in beagle dog at 0.5 mg/kg, iv after 24 hrs by LC-MS/MS analysis; format: ADME, organism-based, Canis lupus familiaris; set-up: dose 0.5 mg/kg, route intravenous; conditions: in vivo; method in brief: as §1
adenosine deaminase = experiment: Stability of the compound assessed as compound remaining at 10 uM after 60 mins in presence of bovine adenosine deaminase; format: ADME; conditions: cattle, read-out: Stability
Method in brief: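 Nucleosides (10 µM) were incubated at 37 °C with 0.0125 U/mL bovine adenosine deaminase in 0.01 M potassium phosphate pH 6.0 and sampled over 1 h. Reactions were quenched with ice-cold methanol containing 0.2% formic acid. Nucleoside was quantified by LC with triple-quadrupole MS in positive-ion MRM mode, and percent remaining taken at 60 min. Values are the mean of 2 independent experiments in duplicate.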

[11] = Plasma clearance in rat; format: ADME, organism-based
Syrian golden hamster [12] = experiment: Prodrug activation in Golden Syrian hamster liver assessed as compound triphosphate form at 20 mg/kg, po after 4 to 24 hrs; format: organism-based, Mesocricetus auratus; set-up: dose 20 mg/kg, route oral; conditions: in vivo
Rattus norvegicus [13] = experiment: Prodrug activation in Sprague-Dawley rat liver assessed as compound triphosphate form at 2 mg/kg, po after 4 to 24 hrs; format: organism-based; set-up: dose 2 mg/kg, route oral; conditions: in vivo

Row | Compound | CC50 at 24 h [1] | EC50 (Hepatitis C virus [2]) | IC50 (Hepatitis C virus [3]) | remaining at 1 h, 10 µM (adenosine deaminase) | other results
1 | C[C@@]1(O)[C@H](O)[C@@H](CO)O[C@H]1n1cnc2c(=O)[nH]c(N)nc21 [2'-B-METHYL-GUANOSINE] | > 89 µM | 3.25 µM | 0.25 µM |  | 
2 | C[C@@]1(O)[C@H](O)[C@@H](CO)O[C@H]1c1ccc2c(N)ncnn12 | 85 µM | 1.98 µM | 0.31 µM | 100% | Drug metabolism (Huh-7): Not Active; clearance [4]: 6.67 mL/min/kg; bioavailability [5]: 70%; bioavailability [6]: 50%; Drug metabolism (Hepatocyte): Active; Drug metabolism (Syrian golden hamster [7]): Active; half-life [8]: > 7 h; Drug metabolism (Rattus norvegicus [9]): Active; Vd [10]: 1.66 L/kg
3 | C[C@@]1(O)[C@H](O)[C@@H](CO)O[C@H]1n1cnc2c(N)ncnc21 | 66 µM | 0.35 µM | 6.83 µM | 94% | clearance [11]: > 200 mL/min/kg
4 | C[C@@]1(O)[C@H](O)[C@@H](CO)O[C@H]1c1c[nH]c(N)nc1=O | > 89 µM | > 89 µM | 13.4 µM |  | 
5 | C[C@@]1(O)[C@H](O)[C@@H](CO)O[C@H]1n1ccc(N)nc1=O | > 89 µM | 4.07 µM | 0.73 µM |  | 
6 | C[C@@]1(O)[C@H](O)[C@@H](CO)O[C@H]1c1c[nH]c(=O)[nH]c1=O | > 89 µM | > 89 µM | 13.4 µM |  | 
7 | C[C@@]1(O)[C@H](O)[C@@H](CO)O[C@H]1c1cnc2c(=O)[nH]c(N)nn12 | > 89 µM | > 89 µM | 0.19 µM |  | 
8 | C[C@@]1(O)[C@H](O)[C@@H](CO)O[C@H]1n1ccc(=O)[nH]c1=O | > 89 µM | 15.2 µM | 1.32 µM |  | 
9 | C[C@@]1(O)[C@H](O)[C@@H](CO)O[C@H]1c1cnc2c(N)ncnn12 | > 89 µM | 1.28 µM | 2.1 µM | 55% | 
10 | CC(C)(C)C(=O)SCCOP(=O)(OCCSC(=O)C(C)(C)C)OC[C@H]1O[C@@H](c2cnc3c(=O)[nH]c(N)nn23)[C@](C)(O)[C@@H]1O |  | 9.54 µM |  |  | 
11 | CC(C)(C)C(=O)SCCOP(=O)(OCCSC(=O)C(C)(C)C)OC[C@H]1O[C@@H](n2cnc3c(=O)[nH]c(N)nc32)[C@](C)(O)[C@@H]1O |  | 0.05 µM |  |  | 
12 | C[C@@]1(O)[C@H](O)[C@@H](CO)O[C@H]1n1ccc2c(N)ncnc21 [BETA-2'-C-METHYL-7-DEAZA-ADENOSINE] | > 89 µM | 0.08 µM | 0.3 µM | 98% | Drug metabolism (Syrian golden hamster [12]): Active; Drug metabolism (Rattus norvegicus [13]): Active
